Test results taken from ChEMBL document CHEMBL1250442, “Inhibiting gene expression at transcription start sites in chromosomal DNA with antigene RNAs” (Nat Chem Biol, 2005).
The source made the active and inactive calls. No cut-off for these calls is given here.

What was measured:
T47D [1] = assay: Inhibition of PR-B gene expression in human T47D cells at 25 nM by syber green assay in presence of 10 nM estradiol; assay type: functional, cell-based
T47D [2] = assay: Inhibition of PR-A mRNA gene expression in human T47D cells at 100 nM by syber green assay; assay type: functional
In short: (§1)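 T47D cells plated at 80,000/well without antibiotics two days before Oligofectamine transfection with agRNA duplex (25 or 100 nM final); medium changed at 24 h, harvest day 5 unless stated otherwise. TRIzol total RNA; PR mRNA by real-time PCR with SYBR Green: 50 °C 2 min, 95 °C 10 min, 40 cycles 95 °C 15 s/60 °C 1 min.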

T47D [3] = assay: Inhibition of PR-A gene expression in human T47D cells at 25 nM by syber green assay in presence of 10 nM estradiol; assay type: functional, cell-based
T47D [4] = assay: Inhibition of androgen receptor expression in human T47D cells after 12 days at 100 nM by syber green assay; assay type: functional, cell-based
In short: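 AR expression in T47D cells, grown in RPMI-1640 with 10% FBS, NEAA and insulin. Plated antibiotic-free two days before Oligofectamine transfection with 100 nM duplex RNA; medium replaced after 24 h. TRIzol total RNA. SYBR Green real-time PCR: 50 °C 2 min, 95 °C 10 min, 40 cycles of 95 °C 15 s and 60 °C 1 min.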

T47D [5] = assay: Inhibition of PR-B mRNA gene expression in human T47D cells at 100 nM by syber green assay; assay type: functional
In short: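 T47D cells in RPMI-1640 with 10% FBS, NEAA, insulin, 37 °C, 5% CO2. Plated two days before transfection without antibiotics. Oligofectamine-mediated duplex RNA transfection at 100 nM final, medium changed at 24 h, harvest five days post-transfection. Total RNA extracted with TRIzol. hPR mRNA quantified by SYBR Green qPCR: 50 °C 2 min, 95 °C 10 min, then 40 cycles of 95 °C 15 s / 60 °C 1 min.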

T47D [6] = assay: Inhibition of PR-A gene expression in human T47D cells at 25 nM by syber green assay; assay type: functional; in short: as §1
T47D [7] = assay: Inhibition of PR-B gene expression in human T47D cells at 25 nM by syber green assay; assay type: functional; in short: as §1

Compound	inhibition (T47D [1])	inhibition at 0.1 µM (T47D [2]) [%]	inhibition (T47D [3])	inhibition (T47D [4])	inhibition at 0.1 µM (T47D [5]) [%]	inhibition at 0.025 µM (T47D [6]) [%]	inhibition at 0.025 µM (T47D [7]) [%]
Cc1cn(CC(=O)N(CCNC(=O)CN(CCNC(=O)CN(CCNC(=O)CN(CCNC(=O)CN(CCNC(=O)CN(CCNC(=O)CN(CCNC(=O)CN(CCNC(=O)CN(CCNC(=O)CN(CCNC(=O)CN(CCNC(=O)CN(CCNC(=O)CN(CCNC(=O)CN(CCNC(=O)CN(CCNC(=O)CN(CCNC(=O)CN(CCNC(=O)CN(CCNC(=O)CN(CCNC(=O)CN(CCNC(=O)CN)C(=O)Cn2ccc(N)nc2=O)C(=O)Cn2cnc3c(N)ncnc32)C(=O)Cn2ccc(N)nc2=O)C(=O)Cn2ccc(N)nc2=O)C(=O)Cn2ccc(=O)[nH]c2=O)C(=O)Cn2ccc(N)nc2=O)C(=O)Cn2ccc(N)nc2=O)C(=O)Cn2ccc(N)nc2=O)C(=O)Cn2cnc3c(N)ncnc32)C(=O)Cn2cnc3c(=O)[nH]c(N)nc32)C(=O)Cn2ccc(N)nc2=O)C(=O)Cn2cnc3c(=O)[nH]c(N)nc32)C(=O)Cn2ccc(N)nc2=O)C(=O)Cn2ccc(N)nc2=O)C(=O)Cn2ccc(N)nc2=O)C(=O)Cn2ccc(N)nc2=O)C(=O)Cn2ccc(N)nc2=O)C(=O)Cn2ccc(=O)[nH]c2=O)C(=O)Cn2ccc(N)nc2=O)CC(=O)NCCN(CC(=O)NCC(=O)O)C(=O)Cn2cc(C)c(=O)[nH]c2=O)c(=O)[nH]c1=O	Active	100	Active	Active	100		
Cc1cn(CC(=O)N(CCNC(=O)CN(CCNC(=O)CN(CCNC(=O)CN(CCNC(=O)CN(CCNC(=O)CN(CCNC(=O)CN(CCNC(=O)CN(CCNC(=O)CN(CCNC(=O)CN(CCNC(=O)CN(CCNC(=O)CN(CCNC(=O)CN(CCNC(=O)CN(CCNC(=O)CN(CCNC(=O)CN(CCNC(=O)CN(CCNC(=O)CN(CCNC(=O)CN(CCNC(=O)CN(CCNC(=O)CN)C(=O)Cn2ccc(N)nc2=O)C(=O)Cn2cnc3c(=O)[nH]c(N)nc32)C(=O)Cn2ccc(=O)[nH]c2=O)C(=O)Cn2ccc(=O)[nH]c2=O)C(=O)Cn2cnc3c(=O)[nH]c(N)nc32)C(=O)Cn2ccc(=O)[nH]c2=O)C(=O)Cn2ccc(=O)[nH]c2=O)C(=O)Cn2cnc3c(N)ncnc32)C(=O)Cn2cnc3c(=O)[nH]c(N)nc32)C(=O)Cn2cnc3c(N)ncnc32)C(=O)Cn2cnc3c(N)ncnc32)C(=O)Cn2cnc3c(N)ncnc32)C(=O)Cn2cnc3c(=O)[nH]c(N)nc32)C(=O)Cn2ccc(N)nc2=O)C(=O)Cn2ccc(=O)[nH]c2=O)C(=O)Cn2cnc3c(=O)[nH]c(N)nc32)C(=O)Cn2ccc(=O)[nH]c2=O)C(=O)Cn2ccc(N)nc2=O)C(=O)Cn2ccc(=O)[nH]c2=O)CC(=O)NCCN(CC(=O)NCC(=O)O)C(=O)Cn2cc(C)c(=O)[nH]c2=O)c(=O)[nH]c1=O	Active	29	Active		26	< 20	< 20
Cc1cn(CC(=O)N(CCNC(=O)CN(CCNC(=O)CN(CCNC(=O)CN(CCNC(=O)CN(CCNC(=O)CN(CCNC(=O)CN(CCNC(=O)CN(CCNC(=O)CN(CCNC(=O)CN(CCNC(=O)CN(CCNC(=O)CN(CCNC(=O)CN(CCNC(=O)CN(CCNC(=O)CN(CCNC(=O)CN(CCNC(=O)CN(CCNC(=O)CN(CCNC(=O)CN(CCNC(=O)CN(CCNC(=O)CN)C(=O)Cn2ccc(N)nc2=O)C(=O)Cn2ccc(=O)[nH]c2=O)C(=O)Cn2cnc3c(=O)[nH]c(N)nc32)C(=O)Cn2ccc(=O)[nH]c2=O)C(=O)Cn2ccc(N)nc2=O)C(=O)Cn2ccc(=O)[nH]c2=O)C(=O)Cn2cnc3c(=O)[nH]c(N)nc32)C(=O)Cn2cnc3c(=O)[nH]c(N)nc32)C(=O)Cn2ccc(N)nc2=O)C(=O)Cn2ccc(N)nc2=O)C(=O)Cn2cnc3c(N)ncnc32)C(=O)Cn2cnc3c(=O)[nH]c(N)nc32)C(=O)Cn2ccc(=O)[nH]c2=O)C(=O)Cn2ccc(N)nc2=O)C(=O)Cn2ccc(N)nc2=O)C(=O)Cn2cnc3c(N)ncnc32)C(=O)Cn2ccc(N)nc2=O)C(=O)Cn2cnc3c(N)ncnc32)C(=O)Cn2cnc3c(=O)[nH]c(N)nc32)CC(=O)NCCN(CC(=O)NCC(=O)O)C(=O)Cn2cc(C)c(=O)[nH]c2=O)c(=O)[nH]c1=O	Active	99	Active		100	50	55
Cc1cn(CC(=O)N(CCNC(=O)CN(CCNC(=O)CN(CCNC(=O)CN(CCNC(=O)CN(CCNC(=O)CN(CCNC(=O)CN(CCNC(=O)CN(CCNC(=O)CN(CCNC(=O)CN(CCNC(=O)CN(CCNC(=O)CN(CCNC(=O)CN(CCNC(=O)CN(CCNC(=O)CN(CCNC(=O)CN(CCNC(=O)CN(CCNC(=O)CN(CCNC(=O)CN(CCNC(=O)CN(CCNC(=O)CN)C(=O)Cn2cnc3c(=O)[nH]c(N)nc32)C(=O)Cn2cnc3c(=O)[nH]c(N)nc32)C(=O)Cn2cnc3c(=O)[nH]c(N)nc32)C(=O)Cn2ccc(N)nc2=O)C(=O)Cn2ccc(N)nc2=O)C(=O)Cn2ccc(=O)[nH]c2=O)C(=O)Cn2ccc(N)nc2=O)C(=O)Cn2ccc(N)nc2=O)C(=O)Cn2ccc(N)nc2=O)C(=O)Cn2ccc(=O)[nH]c2=O)C(=O)Cn2cnc3c(N)ncnc32)C(=O)Cn2cnc3c(=O)[nH]c(N)nc32)C(=O)Cn2cnc3c(N)ncnc32)C(=O)Cn2cnc3c(=O)[nH]c(N)nc32)C(=O)Cn2cnc3c(=O)[nH]c(N)nc32)C(=O)Cn2cnc3c(N)ncnc32)C(=O)Cn2cnc3c(=O)[nH]c(N)nc32)C(=O)Cn2cnc3c(=O)[nH]c(N)nc32)C(=O)Cn2cnc3c(N)ncnc32)CC(=O)NCCN(CC(=O)NCC(=O)O)C(=O)Cn2cc(C)c(=O)[nH]c2=O)c(=O)[nH]c1=O	Active	< 20	Active		< 20	< 20	< 20
Cc1cn(CC(=O)N(CCNC(=O)CN(CCNC(=O)CN(CCNC(=O)CN(CCNC(=O)CN(CCNC(=O)CN(CCNC(=O)CN(CCNC(=O)CN(CCNC(=O)CN(CCNC(=O)CN(CCNC(=O)CN(CCNC(=O)CN(CCNC(=O)CN(CCNC(=O)CN(CCNC(=O)CN(CCNC(=O)CN(CCNC(=O)CN(CCNC(=O)CN(CCNC(=O)CN(CCNC(=O)CN(CCNC(=O)CN)C(=O)Cn2cnc3c(=O)[nH]c(N)nc32)C(=O)Cn2ccc(=O)[nH]c2=O)C(=O)Cn2ccc(=O)[nH]c2=O)C(=O)Cn2cnc3c(N)ncnc32)C(=O)Cn2cnc3c(=O)[nH]c(N)nc32)C(=O)Cn2cnc3c(N)ncnc32)C(=O)Cn2cnc3c(N)ncnc32)C(=O)Cn2cnc3c(N)ncnc32)C(=O)Cn2cnc3c(=O)[nH]c(N)nc32)C(=O)Cn2ccc(N)nc2=O)C(=O)Cn2ccc(=O)[nH]c2=O)C(=O)Cn2cnc3c(=O)[nH]c(N)nc32)C(=O)Cn2ccc(=O)[nH]c2=O)C(=O)Cn2ccc(N)nc2=O)C(=O)Cn2ccc(=O)[nH]c2=O)C(=O)Cn2cnc3c(=O)[nH]c(N)nc32)C(=O)Cn2cnc3c(=O)[nH]c(N)nc32)C(=O)Cn2ccc(N)nc2=O)C(=O)Cn2ccc(N)nc2=O)CC(=O)NCCN(CC(=O)NCC(=O)O)C(=O)Cn2cc(C)c(=O)[nH]c2=O)c(=O)[nH]c1=O	Active	< 20	Active		< 20	< 20	< 20
